From PubChem
CHOP inhibitor – inhibitors of CHOP promoter induction, primary screen, cell-based, unfolded protein response, luciferase reporter; CHO-K1 CHOP-promoter luciferase, tunicamycin-induced, 15-18 h; inhibition, % at 10 µM; 3.8% of 220,000 active; AID 2732, 2010;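 active = compounds that reduced the stress-induced luciferase reporter signal by more than about 70% of percent inhibition, limit read from the data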;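 also: 0% = tunicamycin plus vehicle and 100% = wells without tunicamycin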
MPTP block – mitochondrial permeability transition pore inhibitors, primary screen, biochemical, isolated mouse mitochondria, absorbance; AID 602449, 2012; Ca2+ swelling absorbance, 30 min; inhibition, % at 10 µM; 1.4% of 360,000 active;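 active = inhibition of 50% or more, scaled per plate between neutral and stimulator controls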;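 also: 0% = DMSO wells given calcium and 100% = 1 mM EGTA wells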
aDG glyco up – activators of alpha-DG glycosylation, primary screen, uHTS, Pro5-aDG cells, AlphaScreen; alpha-DG glycosylation AlphaScreen (IIH6); 0% Pro5, 100% B10-LARGE cell signal; activation, % at 10 µM; 0.22% of 360,000 active; AID 624168, 2012;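 active = activation of at least 8% versus controls, or a plate z-score of at least 8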;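 also: Pro5 are CHO cells carrying HIG-tagged alpha-DG that lacks glycosylation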
GRIN3A LBD mod – binders of NR3A ligand-binding domain, primary screen, biophysical, differential scanning fluorimetry, uHTS | 2.5% of 340,000 active | NR3A LBD differential scanning fluorimetry, Tm shift; 0% = protein alone, 100% = glycine-bound protein | Glutamate receptor ionotropic, NMDA 3A (GRIN3A) ligand-binding domain | Tm shift relative to glycine control, % at 25 µM | AID 1259313, 2017;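 active = melting temperature shift of at least 10% of the positive control shift, at one fixed dose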
CHOP UPR activ – activators of apoptotic CHOP UPR arm, primary screen, cell-based, CHO-CHOP luciferase reporter, luminescence, uHTS | UPR activation; percent of tunicamycin response over DMSO baseline | activation, % at 10 µM | 0.34% of 330,000 active | AID 449763, 2010;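 active = at 10 µM dose, activation of 40% or more, normalized to positive control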;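 also: 100% = tunicamycin at 10 µg/mL and 0% = DMSO alone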
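System: CHO-CHOP luciferase reporter cell line | Buffer or medium: F12 medium containing 10% fetal bovine serum | Doses: One dose, 10 µM in 0.5% DMSO | Times: 6 h compound exposure at 37 °C after overnight seeding | Signal: Luciferase luminescence | Read-out: % activation vs tunicamycin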
XBP1 UPR activ – activators of adaptive XBP1 UPR arm, primary screen, cell-based, CHO-XBP1 luciferase reporter, luminescence, uHTS | IRE1-XBP1 UPR activation; percent of tunicamycin response, DMSO as zero | activation, % at 20 µM | 0.33% of 330,000 active | AID 463104, 2010;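 active = versus positive control, 20 µM dose yields 30% or more activation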;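 also: 100% = tunicamycin at 10 µg/mL and 0% = DMSO only wells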
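Material: CHO-XBP1 cells stably carrying IRE1-XBP1-driven luciferase reporter | Medium: F12 with 10% serum | Compound dosing: 20 µM single concentration, DMSO 1% | Incubation: Overnight seeding at 37 °C, 6 h compound treatment at 37 °C | Detection: Steady-Glo luminescence read | Read-out basis: % activation of reporter signal versus tunicamycin and DMSO controls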
aDG conf – alpha-DG glycosylation enhancers, retest, confirmation, single concentration, Pro5-aDG cells. shares compounds with aDG glyco up. IIH6 AlphaLISA; scaled to LARGE-overexpressing B10 cells as 100%. activation, % at 10 µM (by protocol). 17% of 600 active. AID 651671, 2012;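 active = activation of at least 7% in one or more replicates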;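 also: cells exposed to compound for two days before detection; 0% = DMSO-treated Pro5 cells and 100% = DMSO-treated B10-LARGE cells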
Numbers without * were called inactive; . = no result shown. Compounds with a hit are over-represented: about 5.6% of the library has one in this group of screens.

SMILES	CHOP inhibitor	MPTP block	aDG glyco up	GRIN3A LBD mod	CHOP UPR activ	XBP1 UPR activ	aDG conf
Cc1cc2c(cc1C)C(=O)C(Br)=C(N)C2=O	.	-0.1	6.1*	0.2	.	.	-0.7
COc1cc2cc[n+](Cc3ccc([N+](=O)[O-])cc3)cc2cc1OC	.	-1.6	0.0	-1.1	-1.1	-3.3	.
CCOC(=O)NC(NCC(O)c1ccccc1)(C(F)(F)F)C(F)(F)F (stereo unspecified)	30.6	-0.7	-0.2	0.8	-2.3	1.9	.
O=C(CN1C(=O)c2ccccc2S1(=O)=O)NCCSCc1ccco1	2.1	1.4	79.9*	2.2	-1.2	-0.5	-0.4
Cc1cccc(C)c1NC(=O)c1ccc(-n2cncn2)nc1	-3.1	-1.6	3.8*	-0.5	-2.5	1.9	-0.6
CC(=O)Nc1ccc(OS(=O)(=O)c2cc(Cl)ccc2C)cc1	16.0	0.8	-0.2	-0.8	2.8	1.4	.
Clc1cccc(-c2nc3c4ccccc4ccn3c2CC2CCCCC2)c1	.	1.9	11.0*	.	.	.	1.9
COC(=O)[C@@]1(C(C)C)N=C(c2cc(OC)c(OC)c(OC)c2)[C@]2(O1)C(=O)N(Cc1ccc(OC)cc1)c1ccc(Br)cc12	.	-0.6	0.0	.	.	.	.
O=C(N/N=C/c1ccc([N+](=O)[O-])o1)c1ccccc1-n1cccc1	.	0.2	3.3*	2.0	3.8	-0.8	2.5
CCC(=O)Nc1c(C#N)c2nc3ccccc3nc2n1-c1ccc(C)cc1	.	15.2	0.1	1.5	.	.	.
CCN(c1ccccc1)S(=O)(=O)c1ccc(C(=O)Nc2ccc(C)cn2)cc1	.	0.2	-0.1	0.9	2.9	-2.6	.
COc1cc(NC(=O)COC(=O)Cc2ccsc2)cc(OC)c1	.	-0.5	0.3	2.7	0.7	-2.4	.
Cc1nc(SCC(=O)NNC(=O)c2cccs2)[nH]c(=O)c1C	13.1	1.1	0.1	-0.2	3.4	0.3	.
Cc1c(NC(=O)CCc2ccccc2)cccc1[N+](=O)[O-]	2.8	-0.3	-0.4	0.0	-1.0	-5.1	.
CC(C)c1cc(-c2cc(-c3ccc(Cl)cc3)on2)nc(NC2CCCC2)n1	-12.4	-0.5	5.7*	2.2	-2.2	-1.5	1.3
Cn1c(=O)oc2cc(S(=O)(=O)NCCC(=O)NCCc3ccccc3)ccc21	30.4	2.8	4.3*	1.7	-1.3	1.8	0.7
O=C(NC(=S)Nc1cccc([N+](=O)[O-])c1)C1CCCCC1	.	-0.8	0.7	2.9	3.9	0.8	.
Cc1ccccc1NC(=O)c1sc2nc3c(c(-c4ccco4)c2c1N)CCC3	11.3	1.4	0.4	0.9	1.1	0.4	.
COc1ccc(-c2cc(C(F)(F)F)nc(N3CCOCC3)n2)cc1	64.8	3.5	0.1	1.4	-0.4	0.7	.
O=C(O)CN1C(=O)/C(=C\c2cc(Br)ccc2OCc2ccc(Cl)cc2)SC1=S	.	1.4	-0.2	4.5	.	.	.
Clc1ccc(-c2n[nH]c3c2CCCC3)cc1	51.4	5.8	0.1	-1.5	2.3	15.4	.
Cc1cncn1CCc1nc2c3ccccc3nc(SCC(=O)Nc3cccc(Cl)c3)n2n1	31.5	0.9	8.7*	-6.0	.	.	5.3*
O=C(Nc1ccccc1Cl)C1C(c2ccccc2)C1(Cl)Cl (stereo unspecified)	.	0.7	6.2*	-6.1	-0.2	-2.9	-0.2
O=c1c2ccccc2[nH]c(=S)n1CCCN1CCN(c2ccccc2F)CC1	.	1.8	0.0	-3.8	2.9	-3.2	.
Cc1ccc(S(=O)(=O)c2c(N)n(Cc3ccco3)c3nc4ccccc4nc23)cc1	74.4*	7.4	17.4*	1.5	0.9	1.4	-0.2
O=C(CCN1Cc2ccccc2C1)c1ccc2c(c1)OCCO2	35.1	-0.3	1.7	2.0	11.7	-3.3	.
